Key:
Type in all cases: functional
HL-60(TB) = test: Cytotoxicity against human HL-60(TB) cells
Outline: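 Tested within the NCI 60-cell-line screen, with GI50 as the read-out. Values are the average of two independent experiments. The lowest concentration tested was 10 nM.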

K562 = test: Cytotoxicity against human K562 cells
Outline: (§1)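 Tested in a 60-cell-line human tumor panel screen; the read-out is growth inhibition, reported as GI50 for each cell line.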

MOLT-4 = test: Cytotoxicity against human MOLT4 cells; outline: as §1
A549 = test: Cytotoxicity against human A549 cells; outline: as §1
[1] = Cytotoxicity against human EKVX cells; outline: as §1
NCI-H226 = test: Cytotoxicity against human NCI-H226 cells; outline: as §1
NCI-H23 = test: Cytotoxicity against human NCI-H23 cells; outline: as §1
HCC 2998 = test: Cytotoxicity against human HCC2998 cells; outline: as §1
HCT-116 = test: Cytotoxicity against human HCT116 cells; outline: as §1
[2] = Cytotoxicity against human HCT15 cells; outline: as §1
HT-29 = test: Cytotoxicity against human HT-29 cells; outline: as §1
KM12 = test: Cytotoxicity against human KM12 cells; outline: as §1
SF-268 = test: Cytotoxicity against human SF268 cells; outline: as §1
SF-295 = test: Cytotoxicity against human SF295 cells; outline: as §1
SF-539 = test: Cytotoxicity against human SF539 cells; outline: as §1
SNB-75 = test: Cytotoxicity against human SNB75 cells
Outline: (§2)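 Cell line run as part of the 60-cell-line screening panel; growth inhibition was reported as a GI50 for each line.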

U-251 = test: Cytotoxicity against human U251 cells; outline: as §2
LOX IMVI = test: Cytotoxicity against human LOXIMVI cells; outline: as §1
M14 = test: Cytotoxicity against human M14 cells; outline: as §1
MDA-MB-435 = test: Cytotoxicity against human MDA-MB-435 cells; outline: as §1
NCI-H460 = test: Cytotoxicity against human NCI-H460 cells; outline: as §1
SK-MEL-2 = test: Cytotoxicity against human SK-MEL-2 cells; outline: as §1
[3] = Cytotoxicity against human UACC257 cells; outline: as §2
IGROV-1 = test: Cytotoxicity against human IGROV1 cells; outline: as §1
[4] = Cytotoxicity against human OVCAR3 cells; outline: as §1
[5] = Cytotoxicity against human OVCAR4 cells; outline: as §1
[6] = Cytotoxicity against human OVCAR5 cells; outline: as §1
[7] = Cytotoxicity against human OVCAR8 cells; outline: as §1
[8] = Cytotoxicity against human NCI-ADR-RES cells; outline: as §1
SK-OV-3 = test: Cytotoxicity against human SKOV3 cells; outline: as §1
786-0 = test: Cytotoxicity against human 786-0 cells; outline: as §1
A498 = test: Cytotoxicity against human A498 cells; outline: as §1
ACHN = test: Cytotoxicity against human ACHN cells; outline: as §1
CAKI-1 = test: Cytotoxicity against human Caki1 cells; outline: as §1
RXF 393 = test: Cytotoxicity against human RXF393 cells; outline: as §1
SN12C = test: Cytotoxicity against human SN12C cells; outline: as §1
TK-10 = test: Cytotoxicity against human TK10 cells; outline: as §2
[9] = Cytotoxicity against human UO31 cells; outline: as §2
DU-145 = test: Cytotoxicity against human DU145 cells; outline: as §1
MCF7 = test: Cytotoxicity against human MCF7 cells; outline: as §1
MDA-MB-231 = test: Cytotoxicity against human MDA-MB-231 cells; outline: as §1
BT-549 = test: Cytotoxicity against human BT549 cells; outline: as §1
T47D = test: Cytotoxicity against human T47D cells; outline: as §2
[10] = read-out: pLC50 (the source's name) (converted)

For `COc1cc(/C=C/c2cc(O)c3c(c2)C[C@@H]2C(C)(C)[C@H](O)CC[C@@]2(C)O3)cc2c1ccn2C`, the GI50 (HL-60(TB)) was 0.0447 µM, the CC50 (HL-60(TB); [10]) was 89.1 µM and the TGI (HL-60(TB); read-out: pTGI (converted)) was 16.6 µM. The GI50 (K562) was 0.0813 µM, the CC50 (K562; [10]) was 89.1 µM and the TGI (K562; read-out: pTGI (converted)) was 6.31 µM. It also gave a GI50 (MOLT-4) of 0.0389 µM, a CC50 (MOLT-4; [10]) of 89.1 µM and a TGI (MOLT-4; read-out: pTGI (converted)) of 14.8 µM. For the same compound, the GI50 (A549) was 9.55 µM, the CC50 (A549; [10]) was 58.9 µM and the TGI (A549; read-out: pTGI (converted)) was 23.4 µM. For the same compound, the GI50 [1] was 4.07 µM, the CC50 [1, 10] was 64.6 µM and the TGI ([1]; read-out: pTGI (converted)) was 22.9 µM. It also gave a GI50 (NCI-H226) of 16.2 µM, a CC50 (NCI-H226; [10]) of 89.1 µM and a TGI (NCI-H226; read-out: pTGI (converted)) of 60.3 µM. For the same compound, the GI50 (NCI-H23) was 1.38 µM, the CC50 (NCI-H23; [10]) was 44.7 µM and the TGI (NCI-H23; read-out: pTGI (converted)) was 15.5 µM. For the same compound, the GI50 (HCC 2998) was 0.214 µM, the CC50 (HCC 2998; [10]) was 45.7 µM and the TGI (HCC 2998; read-out: pTGI (converted)) was 18.6 µM. The GI50 (HCT-116) was 0.407 µM, the CC50 (HCT-116; [10]) was 35.5 µM and the TGI (HCT-116; read-out: pTGI (converted)) was 13.5 µM. For the same compound, the GI50 ([2]; HCT-15) was 2.95 µM, the CC50 ([2]; HCT-15, read-out: pLC50 (the source's name) (converted)) was 33.9 µM and the TGI ([2]; HCT-15, read-out: pTGI (converted)) was 6.76 µM. For the same compound, the GI50 (HT-29) was 6.03 µM, the CC50 (HT-29; [10]) was 41.7 µM and the TGI (HT-29; read-out: pTGI (converted)) was 15.1 µM. For the same compound, the GI50 (KM12) was 0.295 µM, the CC50 (KM12; [10]) was 44.7 µM and the TGI (KM12; read-out: pTGI (converted)) was 18.6 µM. It also gave a GI50 (SF-268) of 0.0129 µM, a CC50 (SF-268; [10]) of 69.2 µM and a TGI (SF-268; read-out: pTGI (converted)) of 24 µM. For the same compound, the GI50 (SF-295; read-out: GI50) was under 0.012 µM, the GI50 (SF-295; read-out: pGI50 (converted)) was 0.0209 µM and the CC50 (SF-295; [10]) was 1.95 µM. For the same compound, the TGI (SF-295; read-out: pTGI (converted)) was 0.0437 µM, the GI50 (SF-539) was 1.62 µM and the CC50 (SF-539; [10]) was 45.7 µM. The TGI (SF-539; read-out: pTGI (converted)) was 13.2 µM, the GI50 (SNB-75) was 0.0525 µM and the CC50 (SNB-75; [10]) was 35.5 µM. The TGI (SNB-75; read-out: pTGI (converted)) was 5.37 µM, the GI50 (U-251) was 0.141 µM and the CC50 (U-251; [10]) was 43.7 µM. The TGI (U-251; read-out: pTGI (converted)) was 15.5 µM, the GI50 (LOX IMVI) was 0.123 µM and the CC50 (LOX IMVI; [10]) was 26.9 µM. The TGI (LOX IMVI; read-out: pTGI (converted)) was 4.57 µM, the GI50 (M14) was 0.759 µM and the CC50 (M14; [10]) was 7.08 µM. It also gave a TGI (M14; read-out: pTGI (converted)) of 1.26 µM, a GI50 (MDA-MB-435) of 0.389 µM and a CC50 (MDA-MB-435; [10]) of 61.7 µM. It also gave a TGI (MDA-MB-435; read-out: pTGI (converted)) of 9.12 µM, a GI50 (NCI-H460) of 0.309 µM and a CC50 (NCI-H460; [10]) of 89.1 µM. It also gave a TGI (NCI-H460; read-out: pTGI (converted)) of 23.4 µM, a GI50 (SK-MEL-2) of 2.29 µM and a CC50 (SK-MEL-2; [10]) of 43.7 µM. The TGI (SK-MEL-2; read-out: pTGI (converted)) was 17 µM, the GI50 ([3]; UACC-257) was 0.0389 µM and the CC50 ([3]; UACC-257, read-out: pLC50 (the source's name) (converted)) was 64.6 µM. For the same compound, the TGI ([3]; UACC-257, read-out: pTGI (converted)) was 25.1 µM, the GI50 (IGROV-1) was 10.7 µM and the CC50 (IGROV-1; [10]) was 89.1 µM. For the same compound, the TGI (IGROV-1; read-out: pTGI (converted)) was 25.7 µM, the GI50 ([4]; OVCAR-3) was 10.2 µM and the CC50 ([4]; OVCAR-3, read-out: pLC50 (the source's name) (converted)) was 53.7 µM. The TGI ([4]; OVCAR-3, read-out: pTGI (converted)) was 24 µM, the GI50 ([5]; OVCAR-4) was 8.51 µM and the CC50 ([5]; OVCAR-4, read-out: pLC50 (the source's name) (converted)) was 56.2 µM. It also gave a TGI ([5]; OVCAR-4, read-out: pTGI (converted)) of 24 µM, a GI50 ([6]; OVCAR-5) of 11.2 µM and a CC50 ([6]; OVCAR-5, read-out: pLC50 (the source's name) (converted)) of 53.7 µM. The TGI ([6]; OVCAR-5, read-out: pTGI (converted)) was 21.9 µM, the GI50 ([7]; OVCAR-8) was 4.27 µM and the CC50 ([7]; OVCAR-8, read-out: pLC50 (the source's name) (converted)) was 89.1 µM. It also gave a TGI ([7]; OVCAR-8, read-out: pTGI (converted)) of 39.8 µM, a GI50 [8] of 9.55 µM and a CC50 [8, 10] of 89.1 µM. The TGI ([8]; read-out: pTGI (converted)) was 46.8 µM, the LC50 (SK-OV-3) was 89.1 µM and the TGI (SK-OV-3; read-out: pTGI (converted)) was 35.5 µM. It also gave a GI50 (786-0) of 0.0275 µM, an LC50 (concentration killing 50% of cells) (786-0) of 7.94 µM and a TGI (786-0; read-out: pTGI (converted)) of 1.7 µM. It also gave a GI50 (A498) of 0.0437 µM, a CC50 (A498; [10]) of 53.7 µM and a TGI (A498; read-out: pTGI (converted)) of 9.33 µM. For the same compound, the GI50 (ACHN) was 1.23 µM, the LC50 (concentration killing 50% of cells) (ACHN) was 50.1 µM and the TGI (ACHN; read-out: pTGI (converted)) was 17.8 µM. For the same compound, the GI50 (CAKI-1) was 0.479 µM, the LC50 (CAKI-1) was 89.1 µM and the TGI (CAKI-1; read-out: pTGI (converted)) was 9.12 µM. It also gave a GI50 (RXF 393) of 0.00891 µM, an LC50 (RXF 393) of 27.5 µM and a TGI (RXF 393; read-out: pTGI (converted)) of 1.58 µM. For the same compound, the GI50 (SN12C) was 10.5 µM, the LC50 (SN12C) was 52.5 µM and the TGI (SN12C; read-out: pTGI (converted)) was 23.4 µM. It also gave a GI50 (TK-10) of 9.77 µM, an LC50 (TK-10) of 63.1 µM and a TGI (TK-10; read-out: pTGI (converted)) of 25.1 µM. For the same compound, the GI50 ([9]; UO-31) was 0.0813 µM, the LC50 ([9]; UO-31) was 32.4 µM and the TGI ([9]; UO-31, read-out: pTGI (converted)) was 2.95 µM. It also gave a GI50 (DU-145) of 5.62 µM, an LC50 (50% lethal concentration) (DU-145) of 42.7 µM and a TGI (DU-145; read-out: pTGI (converted)) of 19.1 µM. The GI50 (MCF7) was 0.661 µM, the LC50 (MCF7) was 50.1 µM and the TGI (MCF7; read-out: pTGI (converted)) was 12.3 µM. The GI50 (MDA-MB-231) was 3.89 µM, the LC50 (MDA-MB-231) was 51.3 µM and the TGI (MDA-MB-231; read-out: pTGI (converted)) was 19.1 µM. For the same compound, the GI50 (BT-549) was 0.138 µM, the CC50 (BT-549; [10]) was 52.5 µM and the TGI (BT-549; read-out: pTGI (converted)) was 20.4 µM. It also gave a GI50 (T47D) of 7.41 µM, a CC50 (T47D; [10]) of 63.1 µM and a TGI (T47D; read-out: pTGI (converted)) of 23.4 µM.

Source: ChEMBL document CHEMBL3232844, “Synthesis and structure activity relationships of schweinfurthin indoles” (2014)
